Data reported in ChEMBL document CHEMBL4261600 (Eur J Med Chem, 2018).
Active and inactive are the calls of the source.

What was measured:
[1] = molecular target: Casein kinase II subunit alpha' (Homo sapiens) (UniProt P19784); assay: Binding affinity to wild-type human full length CSNK2A2 (M1 to R350 residues) expressed in mammalian expression system assessed as remaining unbound target protein level at 1000 nM by Kinomescan method relative to control
Summary of the method: (§1)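 KINOMEscan competition binding profile across a panel of 468 kinases and mutants, with the inhibitor tested at a single concentration of 1 μM. Binding is reported as percent of control, meaning signal relative to a DMSO control.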

[2] = molecular target: Serine/threonine-protein kinase 32B (Homo sapiens) (UniProt Q9NY57); assay: Binding affinity to wild-type human full length YANK2 (M1 to S414 residues) expressed in bacterial expression system assessed as remaining unbound target protein level at 1000 nM by Kinomescan method relative to control
Summary of the method: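 Profiled in a KINOMEscan binding panel with the inhibitor at a single concentration of 1 μM. Binding to each kinase was read out as percent of control, relative to a DMSO control. Strong binders were defined as those with a percent control value below 1.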

[3] = molecular target: Activin receptor type-1 (Homo sapiens) (UniProt Q04771); assay: Binding affinity to wild-type human ACVR1 (C188 to C509 residues) expressed in bacterial expression system assessed as remaining unbound target protein level at 1000 nM by Kinomescan method relative to control
Summary of the method: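 KINOMEscan competitive binding profile at 1 μM inhibitor. Remaining target binding reported as percent of DMSO control.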

CDK9/Cyclin K = CDK9/Cyclin K (Homo sapiens, UniProt P50750); assay: Inhibition of CDK9/Cyclin K (unknown origin) using PDKtide as substrate incubated at 37 degreeC for 1 hr followed by incubation at room temperature for 5 mins by ADP-Glo reagent based luminescence assay; assay type: protein-complex assay
[4] = molecular target: Tyrosine-protein kinase SYK (Homo sapiens) (UniProt P43405); assay: Binding affinity to wild-type human partial length SYK (D354 to N635 residues) expressed in bacterial expression system assessed as remaining unbound target protein level at 1000 nM by Kinomescan method relative to control
[5] = molecular target: Ribosomal protein S6 kinase beta-1 (Homo sapiens) (UniProt P23443); assay: Binding affinity to wild-type human partial length S6K1 (M1 to S421 residues) expressed in mammalian expression system assessed as remaining unbound target protein level at 1000 nM by Kinomescan method relative to control
[6] = molecular target: NUAK family SNF1-like kinase 2 (Homo sapiens) (UniProt Q9H093); assay: Binding affinity to wild-type human partial length SNARK (P22 to A333 residues) expressed in mammalian expression system assessed as remaining unbound target protein level at 1000 nM by Kinomescan method relative to control
[7] = molecular target: Casein kinase I isoform alpha (Homo sapiens) (UniProt P48729); assay: Binding affinity to wild-type human partial length CSNK1A1 (M1 to L450 residues) expressed in mammalian expression system assessed as remaining unbound target protein level at 1000 nM by Kinomescan method relative to control; summary of the method: as §1
[8] = molecular target: Cyclin-dependent kinase 9 (Homo sapiens, UniProt P50750); assay: Inhibition of CDK9 in human MEC1 cells assessed as decrease in phosphorylation at Thr 186 residues up to 3 uM after 2 hrs by immunoblotting analysis; assay type: cell-based
[9] = molecular target: Myosin light chain kinase (Homo sapiens) (UniProt Q32MK0); assay: Binding affinity to wild-type human partial length MLCK (D488 to K800 residues) expressed in bacterial expression system assessed as remaining unbound target protein level at 1000 nM by Kinomescan method relative to control
[10] = molecular target: Mitogen-activated protein kinase 1 (Homo sapiens) (UniProt P28482); assay: Binding affinity to wild-type human full length ERK2 (M1 to S360 residues) expressed in bacterial expression system assessed as remaining unbound target protein level at 1000 nM by Kinomescan method relative to control
Summary of the method: (§2)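 Single-point competition binding screen across a panel of 468 kinases and mutants, with the inhibitor at 1 μM. Binding is read out as percent of a DMSO control, and targets below 1 percent control were classed as strong binders.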

[11] = molecular target: Casein kinase I isoform epsilon (Homo sapiens) (UniProt P49674); assay: Binding affinity to wild-type human full length CSNK1E (M1 to K416 residues) expressed in bacterial expression system assessed as remaining unbound target protein level at 1000 nM by Kinomescan method relative to control; summary of the method: as §2
[12] = molecular target: Mitogen-activated protein kinase kinase kinase 2 (Homo sapiens) (UniProt Q9Y2U5); assay: Binding affinity to wild-type human partial length MAP3K2 (S315 to H619 residues) expressed in mammalian expression system assessed as remaining unbound target protein level at 1000 nM by Kinomescan method relative to control
Summary of the method: (§3)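 KINOMEscan binding panel of 468 kinases/mutants. Inhibitor was tested at a single concentration of 1 μM. Binding is reported as percent of control, defined relative to a DMSO control.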

[13] = molecular target: Tyrosine-protein kinase Fer (Homo sapiens) (UniProt P16591); assay: Binding affinity to wild-type human partial length FER (S542 to T822 residues) expressed in bacterial expression system assessed as remaining unbound target protein level at 1000 nM by Kinomescan method relative to control
[14] = molecular target: Tyrosine-protein kinase TXK (Homo sapiens) (UniProt P42681); assay: Binding affinity to wild-type human partial length TXK (L238 to W527 residues) expressed in bacterial expression system assessed as remaining unbound target protein level at 1000 nM by Kinomescan method relative to control
[15] = molecular target: Tyrosine-protein kinase Mer (Homo sapiens) (UniProt Q12866); assay: Binding affinity to wild-type human partial length MERTK (R557 to L884 residues) expressed in bacterial expression system assessed as remaining unbound target protein level at 1000 nM by Kinomescan method relative to control; summary of the method: as §3
[16] = Oral bioavailability in Sprague-Dawley rat at 20 mg/kg by LC-MS/MS analysis; assay type: ADME, organism-based; conditions: in vivo
Mus musculus = assay: Toxicity in nu/nu mouse xenografted with MV4-11 cells assessed as effect on body weight at 10 to 30 mg/kg, po administered via gavage for 21 days measured every day during compound dosing; assay type: organism-based; conditions: in vivo, 504 h
[17] = molecular target: Ribosomal protein S6 kinase alpha-6 (Homo sapiens) (UniProt Q9UK32); assay: Binding affinity to wild-type human partial length N-terminal RSK4 kinase domain 1 (M1 to E397 residues) expressed in mammalian expression system assessed as remaining unbound target protein level at 1000 nM by Kinomescan method relative to control; summary of the method: as §3
[18] = molecular target: Mitogen-activated protein kinase kinase kinase 6 (Homo sapiens) (UniProt O95382); assay: Binding affinity to wild-type human partial length ASK2 (M278 to R972 residues) expressed in mammalian expression system assessed as remaining unbound target protein level at 1000 nM by Kinomescan method relative to control; summary of the method: as §1
[19] = system: Tyrosine-protein kinase ABL1 (Homo sapiens), P00519 [H396P]; assay: Binding affinity to human phosphorylated ABL1 H396P mutant (S229 to K512 residues) expressed in mammalian expression system assessed as remaining unbound target protein level at 1000 nM by Kinomescan method relative to control; summary of the method: as §2

## COCCN[C@H]1CC[C@H](Nc2cc(-c3csc(NCC4(C#N)CCOCC4)n3)c(Cl)cn2)CC1
[1]
  Activity: 99%
[2]
  Activity: 100%
[3]
  Activity: 91%
CDK9/Cyclin K
  IC50: 6 nM
[4]
  Activity: 93%
[5]
  Activity: 95%
[6]
  Activity: 100%
[7]
  Activity: 99%
[8]
  inhibition: inactive
[9]
  Activity: 100%
[10]
  Activity: 96%
[11]
  Activity: 87%
[12]
  Activity: 74%
[13]
  Activity: 88%
[14]
  Activity: 90%
[15]
  Activity: 94%
[16]
  bioavailability: 45.1%
Mus musculus
  Activity: Non-Toxic
[17]
  Activity: 94%
[18]
  Activity: 86%
[19]
  Activity: 95%
